Structures are written as SMILES. Activity calls are given as the source filed them. No cut-off for these calls is given here.

Data set [1] relates to SW-620. Description: Antitumor activity against SW-620 cells xenografted in Balb/c mouse assessed as tumor growth suppression at 50 mg/kg, po administered once daily for 5 days. It is filed as functional, organism-based. The conditions noted are these: time 5.0 day. The gist of the method: (§1)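 Male BALB/c nude mice carried SW620 xenografts (6×10^6 cells s.c.), randomized at ~150 mm³ (6 per group). TMZ 50 mg/kg was given orally once daily on days 0-4, 45 min after the partner drug. Partners were 5 or 10 mg/kg intraperitoneally or 10 mg/kg by oral gavage, daily for 5 days. Vehicle was 5% DMSO/20% PEG400/10% Cremophor EL/65% saline. Tumor volume and body weight were recorded 2-3 times weekly.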

Data set [2] can be described thus: Acute toxicity in Balb/c mouse xenografted with SW-620 cells assessed as mean weight loss at 50 mg/kg, po qd administered for 5 days measured on day 6 relative to control. It is filed as organism-based. The conditions noted are these: in vivo, 144 h, time 6 day.
Data set [3] relates to MDA-MB-436. Kind of data set: Antiproliferative activity against human MDA-MB-436 cells assessed as cell growth inhibition incubated for 7 days by CCK-8 assay. It is filed as functional, cell-based. The conditions noted are these: MDA-MB-436, 168 h. The gist of the method: (§2)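 Cells were sub-cultured at least twice and seeded for 24 h before dosing. Compounds came from 10 mM DMSO stocks, given as 10 points of 3-fold serial dilution starting at 10-20 μM. Incubation was about 7 days (Capan-1 13 days) at 37 °C, 5% CO2. Read-out was CCK-8 absorbance at 450 nm, as % growth versus DMSO wells (duplicate wells). IC50 was fitted by nonlinear regression; three independent experiments.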
In general terms: Formazan colour is commonly taken as a measure of viable cells.

For data set [4], the system named is CAPAN-1. Description: Antiproliferative activity against human CAPAN-1 cells assessed as cell growth inhibition incubated for 13 days by CCK-8 assay. It is filed as functional, cell-based. The conditions noted are these: CAPAN-1, 312 h. In a few lines:
as §2

The next data set concerns PC-3. Kind of data set: Antiproliferation activity against human PC-3 assessed as cell growth inhibition incubated for 7 days by CCK-8 assay. It is filed as functional, cell-based. The conditions noted are these: time 7.0 day. The gist of the method: as §2
The next data set has as its system HCC1937. Description: Antiproliferation activity against human HCC1937 assessed as cell growth inhibition incubated for 7 days by CCK-8 assay. It is filed as functional, cell-based. The conditions noted are these: time 7.0 day. The gist of the method:
as §2

A further data set deals with CWR22R. Kind of data set: Antiproliferation activity against human 22Rv1 assessed as cell growth inhibition incubated for 7 days by CCK-8 assay. It is filed as functional, cell-based. The conditions noted are these: time 7.0 day. The gist of the method:
as §2

A further data set has as its system MDA-MB-468. Kind of data set: Antiproliferation activity against human MDA-MB-468 assessed as cell growth inhibition incubated for 7 days by CCK-8 assay. It is filed as functional, cell-based. The conditions noted are these: time 7.0 day. In a few lines:
as §2

A further data set has as its system LNCaP. Description: Antiproliferation activity against human LNCAP assessed as cell growth inhibition incubated for 7 days by CCK-8 assay. It is filed as functional, cell-based. The conditions noted are these: time 7.0 day. In a few lines: as §2
The test system of data set [5] is SW-620. Description: Antiproliferation activity against human SW620 assessed as cell growth inhibition incubated for 7 days by CCK-8 assay. It is filed as functional, cell-based. The conditions noted are these: time 7.0 day. The gist of the method:
as §2

Another data set deals with MDA-MB-231. Description: Antiproliferation activity against human MDA-MB-231 assessed as cell growth inhibition incubated for 7 days by CCK-8 assay. It is filed as functional, cell-based. The conditions noted are these: time 7.0 day. The gist of the method:
as §2

The test system of data set [6] is MDA-MB-436. Description: Induction of DNA damage in human MDA-MB-436 cells assessed as increase in gammaH2AX foci formation incubated for 24 hrs by Western blot analysis. The conditions noted are these: dose microM 0.1-10, time 24.0 hrs. It is filed as functional, cell-based. In a few lines:
(§3)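 MDA-MB-436 (BRCA1-/-) or Capan-1 (BRCA2-/-) cells were treated 24 h at the indicated concentrations. Lysis was in RIPA buffer with protease inhibitors, and 20-30 μg protein was run on SDS-PAGE. Blots were probed for γH2AX, with β-tubulin as the loading control, and detected by ECL.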
In general terms: In western blotting, separated proteins are transferred to a membrane and probed.

Data set [7] relates to CAPAN-1. Kind of data set: Induction of DNA damage in human Capan1 cells assessed as increase in gammaH2AX foci formation incubated for 24 hrs by Western blot analysis. It is filed as functional, cell-based. The conditions noted are these: dose microM 0.1-10, time 24.0 hrs. In a few lines:
as §3

The test system of data set [8] is CAPAN-1. Description: Antitumor activity against CAPAN-1 cells xenografted in Balb/c mouse assessed as tumor growth inhibition at 100 mg/kg, po qd administered for 21 days. It is filed as functional, organism-based. The conditions noted are these: time 21.0 day. In a few lines:
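Male BALB/c nude mice (5-6 weeks old) carried subcutaneous Capan-1 xenografts (5×10^6 cells, right armpit). At ~150 mm³ they were randomized (6 per group). Dosing was 100 mg/kg by oral gavage daily for 21 days, or 25 mg/kg intraperitoneally 5 times a week for 3 weeks. Vehicle was 5% DMSO/20% PEG400/10% Cremophor EL/65% saline. Tumor volume was (length/2)×width², measured 2-3 times weekly.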

The nature of data set [9]: Acute toxicity in Balb/c mouse xenografted with SW-620 cells assessed as mean weight loss at 10 mg/kg, po qd administered for 5 days in presence of TMZ measured on day 9 relative to control. It is filed as organism-based. The conditions noted are these: in vivo, 216 h. In a few lines:
as §1

Data set [10] concerns SW-620. Description: Potentiation of TMZ induced antitumor activity against SW-620 cells xenografted in Balb/c mouse assessed as tumor growth suppression at 10 mg/kg, po qd administered for 5 days. It is filed as functional, organism-based. The conditions noted are these: time 5.0 day. In a few lines:
as §1

The nature of data set [11]: Acute toxicity in Balb/c mouse xenografted with Capan1 cells assessed as lethality at 100 mg/kg, po qd administered for 5 days in presence of cisplatin. It is filed as organism-based. The conditions noted are these: in vivo, 120 h, time 5 day. The gist of the method:
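Male BALB/c nude mice (5–6 weeks) carried s.c. Capan-1 xenografts (5×10^6 cells, right armpit) and were randomised at about 150 mm³, 6 per group. The agent was given once daily on days 0–4, by oral gavage or i.p., in DMSO/PEG400/Cremophor EL/saline vehicle. Cisplatin 6 mg/kg in saline was given i.p. on day 2, 45 min after the agent. Body weight was recorded 2–3 times weekly.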

A short description of data set [12]: Acute toxicity in Balb/c mouse xenografted with SW-620 cells assessed as lethality at 10 mg/kg, po qd administered for 5 days in presence of TMZ. It is filed as organism-based. The conditions noted are these: in vivo, 120 h, time 5 day. The gist of the method:
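In male BALB/c nude mice (5–6 weeks), s.c. SW620 xenografts (6×10^6 cells, right armpit) were grown to about 150 mm³, then randomised, 6 per group. The agent was given once daily for 5 days, orally or i.p., in 5% DMSO/20% PEG400/10% Cremophor EL/65% saline. TMZ 50 mg/kg was given orally once daily for 5 days from day 0, 45 min after the agent. Body weight was measured 2–3 times weekly.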

Turning to `Cn1nnc2c(C(N)=O)ncn2c1=O` [TEMOZOLOMIDE], the outcome in the data set on SW-620 [1] was Active. Further, the Activity in [2] was 9%.
A word on the IC50: it is the midpoint of a concentration-inhibition curve. For `O=C(c1cc(Cc2n[nH]c(=O)c3ccccc23)ccc1F)N1CCN(C(=O)C2CC2)CC1` [OLAPARIB], the IC50 in the data set with MDA-MB-436 [3] stood at 18 nM; with CAPAN-1 [4], 27 nM. Further, the outcome in the data set with PC-3, in the data set with HCC1937, in the data set on CWR22R, with MDA-MB-468, in the data set with LNCaP and in the data set with SW-620 [5] was Active. Also, the outcome in the data set with MDA-MB-231, with MDA-MB-436 [6], in the data set on CAPAN-1 [7], in the data set with CAPAN-1 [8] and in the data set with SW-620 [10] was Active. In addition, the Activity is 15% in data set [9], “Non-Toxic” in [11] and “Non-Toxic” in data set [12].

These data come from ChEMBL document CHEMBL4699498 (J Med Chem, 2020).
